We go through 19 molecules from ChEMBL document CHEMBL2417392, “Synthesis and broad spectrum antiviral evaluation of bis(POM) prodrugs of novel acyclic nucleosides” (Eur J Med Chem, 2013).

In one data set the test system is CCRF-CEM. Briefly: Cytotoxicity against human CEM cells. It is filed as cell-based.
In a further data set the test system is Hepatitis C virus. Briefly: Antiviral activity against HCV infected in Huh7 cells assessed as inhibition of viral RNA replication after 5 days by RT-PCR Assay. It is filed as functional, Hepacivirus hominis, Huh-7. In a few lines: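 Huh 7 Clone B cells carrying subgenomic HCV replicon RNA, seeded 3000 cells/well, compound added at 10 μM in triplicate right after seeding; 5 days at 37 °C, 5% CO2. Total RNA extracted; replicon RNA and rRNA internal control amplified by one-step multiplex real-time RT-PCR. Activity as ΔCt versus no-drug control (ΔCt 3.3 = 1-log reduction); ΔCt converted to fraction of starting material for % inhibition.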

For data set [1], the system named is Human immunodeficiency virus. Briefly: Antiviral activity against HIV infected in human CEM cells assessed as inhibition of HIV-induced CEM giant cell formation after 4 days by microscopy. To be noted: Human immunodeficiency virus 1, CCRF-CEM, 96 h.
Another data set concerns PBMC. Briefly: Cytotoxicity against human PBMC cells. The class given is cell-based.
The test system of the next data set is Vero. Briefly: Cytotoxicity against african green monkey Vero cells. It is filed as cell-based. To be noted: chlorocebus sabaeus.
A further data set concerns HEL. Briefly: Cytotoxicity against human HEL cells after 3 days by Coulter counting method. It is filed as cell-based. To be noted: 72 h.
A further data set deals with Human betaherpesvirus 5. Briefly: Antiviral activity against human Cytomegalovirus AD169 infected in HEL cells assessed as inhibition of virus-induced cytopathicity after. The class given is functional, organism-based. As to conditions: Human betaherpesvirus 5, AD169, HEL. (In general: Protection from cytopathic effect is a common read-out in antiviral testing.)

On to `CCCCCCCCc1cn(C/C=C/CP(=O)(OCOC(=O)C(C)(C)C)OCOC(=O)C(C)(C)C)nn1`, for which the CC50 (usually the concentration at which the toxic effect on the cells reaches its halfway point) with CCRF-CEM worked out at 16.8 µM; in the data set with PBMC, 19.8 µM; in the data set on Vero, 10.3 µM. For the same molecule, in the data set on Hepatitis C virus, the “inhibition (INH)” value is listed as 88.7%. In addition, in data set [1], the EC50 (as a rule, the concentration needed to bring the measured effect to its halfway point) is > 100 µM. Also, the EC90 (usually the point of the concentration-response curve where the effect stands at 90%) in data set [1] was > 100 µM.
`CC(C)(C)C(=O)OCOP(=O)(C/C=C/Cn1ccc(N)nc1=O)OCOC(=O)C(C)(C)C`: the CC50 with CCRF-CEM, with PBMC and with Vero was > 100 µM in each case. For the same molecule, in the data set with Hepatitis C virus, the “inhibition (INH)” value is reported as 80.4%. Besides, in data set [1], the EC50 is 70.4 µM. For the same molecule, the EC90 in data set [1] is > 100 µM.
In the case of `CC(C)(C)C(=O)OCOP(=O)(C/C=C/Cn1cc(C(=O)O)nn1)OCOC(=O)C(C)(C)C`, the CC50 in the data set on CCRF-CEM, with PBMC and with Vero was > 100 µM throughout. In the data set on Hepatitis C virus, the “inhibition (INH)” value was found to be 53.8%. The EC50 in data set [1] was > 100 µM. Moreover, in data set [1], the EC90 was > 100 µM.
For the molecule `CCCCCCc1ccc(-c2cn(C/C=C/CP(=O)(OCOC(=O)C(C)(C)C)OCOC(=O)C(C)(C)C)nn2)cc1`, the CC50 was 16.1 µM with CCRF-CEM, 5.9 µM in the data set with PBMC and 10.4 µM in the data set with Vero. Besides, in the data set with Hepatitis C virus, the “inhibition (INH)” value was determined as 95%. Also, in data set [1], the EC50 stood at 43.9 µM. Besides, the EC90 in data set [1] was > 100 µM.
In the case of `Nc1ccn(C[C@@H](CO)OCP(=O)(O)O)c(=O)n1` [CIDOFOVIR], the CC50 with HEL is > 350 µM.
Consider `CC(C)(C)C(=O)OCOP(=O)(C/C=C/Cn1cc(CO)nn1)OCOC(=O)C(C)(C)C`, for which the CC50 with HEL was determined as 100 µM; in the data set with CCRF-CEM, 57.4 µM; with PBMC it was 73.2 µM; in the data set with Vero, 87.1 µM. Also, in the data set on Hepatitis C virus, the “inhibition (INH)” value is recorded as 78.1%. The results for the EC50 (in data set [1]; in the data set with Human betaherpesvirus 5) were > 100 µM and 9.9 µM, respectively. The EC90 in data set [1] was > 100 µM.
Consider `CC(C)(C)C(=O)OCOP(=O)(C/C=C/Cn1ccnc(C(N)=O)c1=O)OCOC(=O)C(C)(C)C`, for which the CC50 in the data set with CCRF-CEM, with PBMC and with Vero was > 100 µM each time. Moreover, in the data set with Hepatitis C virus, the “inhibition (INH)” value is 60%. Further, the EC50 in data set [1] is > 100 µM. Further, the EC90 in data set [1] is > 100 µM.
For the molecule `COc1cc(OC)cc(-c2cn(C/C=C/CP(=O)(OCOC(=O)C(C)(C)C)OCOC(=O)C(C)(C)C)nn2)c1`, the 50% cytotoxic concentration (CC50) in the data set with CCRF-CEM is 68.2 µM; in the data set on PBMC it was > 100 µM; in the data set with Vero it was 86.8 µM. The “inhibition (INH)” value in the data set on Hepatitis C virus is 20.8%. Also, the EC50 in data set [1] was > 100 µM. Also, the EC90 in data set [1] was > 100 µM.
Take `Nc1nc(O)c2ncn(COC(CO)CO)c2n1` [GANCICLOVIR]: in the data set on HEL, the CC50 is > 350 µM.
On to `CC(C)(C)C(=O)OCOP(=O)(C/C=C/Cn1cc(-c2ccc(F)cc2)nn1)OCOC(=O)C(C)(C)C`, for which the CC50 is 31.6 µM in the data set with CCRF-CEM, 61.9 µM in the data set on PBMC and 47 µM with Vero. Further, in the data set with Hepatitis C virus, the “inhibition (INH)” value worked out at 84.3%. Besides, the EC50 in data set [1] is > 100 µM. Moreover, the EC90 in data set [1] is > 100 µM.
Take `CC(C)(C)C(=O)OCOP(=O)(C/C=C/Cn1cc(-c2ccc(OC(F)(F)F)cc2)nn1)OCOC(=O)C(C)(C)C`: the figures for the CC50 in the data set on CCRF-CEM, with PBMC and in the data set with Vero were 37.6 µM, 19.6 µM and 12.7 µM, respectively. Further, the “inhibition (INH)” value in the data set with Hepatitis C virus was 60.6%. In data set [1], the EC50 is 55.2 µM. The EC90 in data set [1] was > 100 µM.
Take `CC(C)(C)C(=O)OCOP(=O)(C/C=C/Cn1ccnn1)OCOC(=O)C(C)(C)C`: the CC50 turned out to be 81.8 µM with CCRF-CEM, 93.1 µM in the data set with PBMC and 87.9 µM with Vero. In addition, the “inhibition (INH)” value with Hepatitis C virus is given as 85.9%. In addition, in data set [1], the EC50 was > 100 µM. Further, the EC90 in data set [1] was > 100 µM.
Turning to `CC(C)(C)C(=O)OCOP(=O)(C/C=C/Cn1cc(-c2ccccc2)nn1)OCOC(=O)C(C)(C)C`, the results for the CC50 with CCRF-CEM, in the data set with PBMC and in the data set on Vero were 31.6 µM, 16 µM and 15.6 µM, respectively. Also, the “inhibition (INH)” value in the data set on Hepatitis C virus turned out to be 83.1%. In addition, in data set [1], the EC50 was found to be 35.8 µM. Also, the EC90 in data set [1] was > 100 µM.
Consider `CC(C)(C)C(=O)OCOP(=O)(C/C=C/Cn1cc(F)c(N)nc1=O)OCOC(=O)C(C)(C)C`, for which the “inhibition (INH)” value in the data set with Hepatitis C virus is reported as 73.6%.
`COC(=O)c1nccn(C/C=C/CP(=O)(OCOC(=O)C(C)(C)C)OCOC(=O)C(C)(C)C)c1=O`: the CC50 with CCRF-CEM, with PBMC and in the data set on Vero was > 100 µM in each case. For the same molecule, the “inhibition (INH)” value in the data set with Hepatitis C virus is recorded as 76.9%. The EC50 in data set [1] is > 100 µM. Moreover, the EC90 in data set [1] was > 100 µM.
Regarding `CC(C)(C)C(=O)OCOP(=O)(C/C=C/Cn1cc(C(N)=O)nn1)OCOC(=O)C(C)(C)C`, the CC50 with CCRF-CEM was 52.9 µM; in the data set on PBMC, 62.4 µM; in the data set with Vero it was 80.6 µM. Further, the “inhibition (INH)” value in the data set on Hepatitis C virus is 86.5%. The EC50 in data set [1] worked out at 70.5 µM. The EC90 in data set [1] is > 100 µM.
With `CC(C)(C)C(=O)OCOP(=O)(C/C=C/Cn1cnc(C(N)=O)n1)OCOC(=O)C(C)(C)C`, the values for the CC50 in the data set with CCRF-CEM, in the data set on PBMC and with Vero were 41.8 µM, 58.3 µM and 86.8 µM, respectively. Besides, the “inhibition (INH)” value in the data set with Hepatitis C virus was found to be 73.9%. Besides, the EC50 in data set [1] was > 100 µM. For the same molecule, in data set [1], the EC90 is > 100 µM.
As to `CC(C)(C)C(=O)OCOP(=O)(C/C=C/Cn1cc(-c2cccs2)nn1)OCOC(=O)C(C)(C)C`, the results for the CC50 in the data set on CCRF-CEM, in the data set with PBMC and in the data set on Vero were 31.6 µM, 32.9 µM and 17.1 µM, respectively. Also, the “inhibition (INH)” value in the data set with Hepatitis C virus turned out to be 0.2%. For the same molecule, in data set [1], the EC50 turned out to be 62.3 µM. For the same molecule, in data set [1], the EC90 was > 100 µM.
Turning to `CCCc1ccc(-c2cn(C/C=C/CP(=O)(OCOC(=O)C(C)(C)C)OCOC(=O)C(C)(C)C)nn2)cc1`, the CC50 in the data set with CCRF-CEM stood at 55.3 µM; in the data set on PBMC it was 35.9 µM; in the data set on Vero it was 41 µM. For the same molecule, the “inhibition (INH)” value with Hepatitis C virus was 95.6%. Further, the EC50 in data set [1] was determined as 31.6 µM. Moreover, in data set [1], the EC90 is > 100 µM.
